Results collected from several papers.
Lines come from different studies, so protocols differ.

`Cc1cnc(N2CC3(CCOCC3)C2)c(C(=O)Nc2ccc(C(=O)N3CCc4cc(C(=O)Nc5c(C)cccc5F)sc4-c4ccccc43)cc2)c1` has a pKa of 4.8.
For `O=C1c2c(O)cc(O)cc2O[C@H](c2cc(O)c(O)c(O)c2)[C@H]1O`, the pKa was 7.9 (absorbance; aqueous buffer; pH 3.1).
The pKa of `CC#Cc1cncc(-c2ccc3c(c2)[C@@]2(N=C(C)C(N)=N2)[C@]2(CC[C@H](OC)CC2)C3)c1` is reported as 6.4.
`CC(C)CC(=O)N1CCC[C@H](COc2cccc3c2C(N)=NS(=O)(=O)N3)C1` has a pKa of 6.31.
`CS(=O)(=O)N1CCN(Cc2cc3nc(-c4cccc5[nH]ncc45)nc(N4CCOCC4)c3s2)CC1` gave a pKa of 4.24.
`Cc1cc(Cl)cc(S(C)(=O)=O)c1NC(=O)c1cc(Br)nn1-c1ncccc1Cl` gave a pKa of 8.95 (potentiometric).
`COc1cccc(C=CCC(=O)O)c1OC` gave a pKa of ~4.2.
With `CCn1c(C(=O)N(C2CC2)C2CC2)cc2c3c(ncn3C)c(Nc3cc(C)n(C)n3)nc21` the pKa was 4.
With `COc1ccc(S(=O)(=O)N/N=C/c2cccc(C(=O)O)c2)cc1OC` the pKa was 6.69 (aqueous buffer).
The pKa of `CC(C)(C)CCN1CC2C(CNC(=O)c3cc(Cl)cc(Cl)c3)C2C1` (stereo not shown) is reported as 8.1.
`C=CC(=O)N(C)CCOc1c(N)ncnc1-c1cc(F)cc(NC(=O)c2ccc(C3CC3)cc2F)c1C` has a pKa of 4.1.
The pKa of `COC(=O)c1ccc(/C=N/NS(=O)(=O)c2ccc(OC)c(OC)c2)cc1` is reported as 6.86 (aqueous buffer).
For `COc1ccccc1Oc1c(NS(=O)(=O)c2ccc(C(C)(C)C)cc2)nc(-c2ncccn2)nc1OCCO`, the pKa was 5.11.
